What is called IC50 is the concentration at which inhibition is half-maximal.

Experimental findings from ChEMBL document CHEMBL3616402, “A novel series of indazole-/indole-based glucagon receptor antagonists” (Bioorg Med Chem Lett, 2015) are described below.

The target in assay [1] is T1, Glucagon receptor (Homo sapiens, UniProt P47871). As to the kind of experiment: Displacement of [125I]glucagon from human glucagon receptor expressed in CHO cell membranes. The method in brief: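 Binding: displacement of [125I]glucagon from human GCGR in membranes prepared from a CHO cell line stably expressing hGCGR; IC50 reported in nM.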
In general terms: Loss of bound radioactivity is the signal in a displacement assay; it reports binding, not function.

Assay [2] has as its target T1, Glucagon receptor. Nature of the assay: Antagonist activity against human glucagon receptor expressed in CHO cells assessed as reduction in glucagon-induced cAMP production. The class given is functional, cell-based. Background: Cyclic AMP is a second messenger, typically raised through Gs and lowered through Gi signalling.

T1 sequence (P47871 whole entry): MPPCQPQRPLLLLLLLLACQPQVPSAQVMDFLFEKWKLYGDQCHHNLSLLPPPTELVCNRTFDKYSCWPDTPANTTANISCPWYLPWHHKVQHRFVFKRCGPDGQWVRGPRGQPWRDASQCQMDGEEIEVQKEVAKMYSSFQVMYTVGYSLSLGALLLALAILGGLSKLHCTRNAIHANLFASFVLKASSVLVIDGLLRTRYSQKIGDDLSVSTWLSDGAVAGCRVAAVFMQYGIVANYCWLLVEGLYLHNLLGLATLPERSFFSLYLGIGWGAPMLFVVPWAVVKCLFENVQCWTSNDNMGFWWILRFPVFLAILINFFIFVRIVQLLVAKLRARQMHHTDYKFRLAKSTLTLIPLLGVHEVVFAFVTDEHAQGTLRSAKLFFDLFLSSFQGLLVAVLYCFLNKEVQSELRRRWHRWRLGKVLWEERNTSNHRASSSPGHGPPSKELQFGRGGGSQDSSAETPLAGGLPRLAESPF

For the compound `COc1ncccc1-c1nn(C(C)c2ccc(C(=O)NCCC(=O)O)cc2)c2cc(-c3ccc(OC(F)(F)F)cc3)ccc12` (centres undefined), the IC50 is 0.072 µM in assay [1] and 0.077 µM in assay [2].
For `CCCC(c1ccc(C(=O)NCCC(=O)O)cc1)n1nc(-c2cc(C(F)(F)F)ccc2OC)c2cccc(-c3ccc(C)cc3)c21` (centres undefined), in that order: 0.78 µM and 3.8 µM.
Turning to `CCCC(c1ccc(C(=O)NCCC(=O)O)cc1)n1cc(-c2cc(C(F)(F)F)ccc2OC)c2ccc(-c3ccc(C)cc3)cc21` (racemic), the IC50 is 0.004 µM in assay [1] and 0.048 µM in assay [2].
For the compound `CCC(c1ccc(C(=O)NCCC(=O)O)cc1)n1nc(-c2cc(C(F)(F)F)ccc2OC)c2ccc(-c3ccc(C)cc3)cc21` (centres undefined), the results for the half-inhibitory concentration (IC50) in assay [1] and in assay [2] were 0.004 µM and 0.021 µM, respectively.
The like results for `CC(c1ccc(C(=O)NCCC(=O)O)cc1)n1nc(-c2ccc(Cl)c(F)c2)c2ccc(-c3ccc(OC(F)(F)F)cc3)cc21` (centres undefined) were, in that order, 0.004 µM and 0.044 µM.
For `CCCCC(c1ccc(C(=O)NCCC(=O)O)cc1)n1nc(-c2cc(C(F)(F)F)ccc2OC)c2ccc(-c3ccc(SC)cc3)cc21` (centres undefined), in that order: 0.0015 µM and 0.009 µM.
For the compound `CCCC(c1ccc(C(=O)NCCC(=O)O)cc1)n1nc(-c2cc(C(F)(F)F)ccc2OC)c2cccc(-c3ccc(OC)cc3)c21` (centres undefined), the IC50 in assay [1] came out at 1.7 µM; in assay [2] it was 2.7 µM.
As for `CCCCC(c1ccc(C(=O)NCCC(=O)O)cc1)n1nc(-c2cc(C(F)(F)F)ccc2OC)c2ccc(-c3ccccc3)cc21` (centres undefined), the IC50 worked out at 0.003 µM in assay [1] and 0.018 µM in assay [2].
The like results for `CCCC(c1ccc(C(=O)NCCC(=O)O)cc1)n1nc(-c2cc(C(F)(F)F)ccc2OC)c2cc(-c3ccc(OC)cc3)ccc21` (centres undefined) were, in that order, 0.01 µM and 0.026 µM.
`CCCCC(c1ccc(C(=O)NCCC(=O)O)cc1)n1nc(-c2cc(C(F)(F)F)ccc2OC)c2ccc(-c3ccc(OC)c(F)c3)cc21` (centres undefined): the IC50 in assay [1] came to 0.0015 µM; in assay [2], 0.018 µM.
The like results for `COc1cc(F)c(F)cc1-c1nn(C(C)c2ccc(C(=O)NCCC(=O)O)cc2)c2cc(-c3ccc(OC(F)(F)F)cc3)ccc12` (centres undefined) were, in that order, 0.004 µM and 0.037 µM.
For `CC(c1ccc(C(=O)NCCC(=O)O)cc1)n1nc(-c2ccc(C(=O)N(C)C)cc2)c2ccc(-c3ccc(OC(F)(F)F)cc3)cc21` (centres undefined), in that order: 0.04 µM and 0.21 µM.
The like results for `CCCCC(c1ccc(C(=O)NCCC(=O)O)cc1)n1nc(-c2cc(C(F)(F)F)ccc2OC)c2ccc(-c3cc(F)c(F)c(F)c3)cc21` (centres undefined) were, in that order, 0.0035 µM and 0.026 µM.
On to `CCCC(c1ccc(C(=O)NCCC(=O)O)cc1)n1nc(-c2cc(C(F)(F)F)ccc2OC)c2ccc(-c3ccc(OC)cc3)cc21` (centres undefined), for which the IC50 in assay [1] came out at 0.004 µM; in assay [2], 0.011 µM.
Regarding `COc1ccncc1-c1nn(C(C)c2ccc(C(=O)NCCC(=O)O)cc2)c2cc(-c3ccc(OC(F)(F)F)cc3)ccc12` (centres undefined), the concentration for half-maximal inhibition (IC50) in assay [1] came to 0.11 µM; in assay [2] it was 0.76 µM.
For `CC(c1ccc(C(=O)NCCC(=O)O)cc1)n1nc(-c2cc(F)ccc2Cl)c2ccc(-c3ccc(OC(F)(F)F)cc3)cc21` (centres undefined), in that order: 0.01 µM and 0.14 µM.
The like results for `COc1ccc(Cl)cc1-c1nn(C(C)c2ccc(C(=O)NCCC(=O)O)cc2)c2cc(-c3ccc(OC(F)(F)F)cc3)ccc12` (centres undefined) were, in that order, 0.003 µM and 0.036 µM.
Regarding `COc1nccc(-c2nn(C(C)c3ccc(C(=O)NCCC(=O)O)cc3)c3cc(-c4ccc(OC(F)(F)F)cc4)ccc23)n1` (centres undefined), the IC50 came out at 0.035 µM in assay [1] and 0.084 µM in assay [2].
The like results for `CCCC(c1ccc(C(=O)NCCC(=O)O)cc1)n1nc(-c2cc(C(F)(F)F)ccc2OC)c2cc(-c3ccc(C)cc3)ccc21` (centres undefined) were, in that order, 0.007 µM and 0.017 µM.
For `COc1cncc(-c2nn(C(C)c3ccc(C(=O)NCCC(=O)O)cc3)c3cc(-c4ccc(OC(F)(F)F)cc4)ccc23)c1` (centres undefined), in that order: 0.05 µM and 0.1 µM.
`CCCCC(c1ccc(C(=O)NCCC(=O)O)cc1)n1nc(-c2cc(C(F)(F)F)ccc2OC)c2ccc(-c3ccc(C)s3)cc21` (centres undefined): the IC50 in assay [1] was 0.004 µM; in assay [2], 0.018 µM.
Consider `CC(c1ccc(C(=O)NCCC(=O)O)cc1)n1nc(-c2cc(Cl)ccc2C(N)=O)c2ccc(-c3ccc(OC(F)(F)F)cc3)cc21` (centres undefined), for which the IC50 in assay [1] is 0.002 µM; in assay [2], 0.22 µM.
Consider `CCCCC(c1ccc(C(=O)NCCC(=O)O)cc1)n1nc(-c2cc(C(F)(F)F)ccc2OC)c2ccc(-c3ccc(OC)nc3)cc21` (centres undefined), for which the figures for the IC50 in assay [1] and in assay [2] were 0.0034 µM and 0.024 µM, respectively.
For `COc1ccc(C(F)(F)F)cc1-c1nn(Cc2ccc(C(=O)NCCC(=O)O)cc2)c2cc(-c3ccc(C)cc3)ccc12`, in that order: 0.039 µM and 0.14 µM.
Consider `COc1ccc(OC(F)(F)F)cc1-c1nn(C(C)c2ccc(C(=O)NCCC(=O)O)cc2)c2cc(-c3ccc(OC(F)(F)F)cc3)ccc12` (centres undefined), for which the figures for the IC50 in assay [1] and in assay [2] were 0.007 µM and 0.011 µM, respectively.
For `CCCCC(c1ccc(C(=O)NCCC(=O)O)cc1)n1nc(-c2cc(C(F)(F)F)ccc2OC)c2ccc(-c3ccc(C(F)(F)F)cc3)cc21` (centres undefined), in that order: 0.0016 µM and 0.014 µM.
For `CC(c1ccc(C(=O)NCCC(=O)O)cc1)n1nc(-c2cc(F)c(F)c(F)c2)c2ccc(-c3ccc(OC(F)(F)F)cc3)cc21` (centres undefined), in that order: 0.006 µM and 0.02 µM.
The like results for `CCCC(c1ccc(C(=O)NCCC(=O)O)cc1)n1cc(-c2cc(C(F)(F)F)ccc2OC)c2ccc(-c3ccc(OC(F)(F)F)cc3)nc21` (centres undefined) were, in that order, 0.012 µM and 0.36 µM.
Take `CCCC(c1ccc(C(=O)NCCC(=O)O)cc1)n1nc(-c2cc(C(F)(F)F)ccc2OC)c2ccc(-c3ccc(C)cc3)cc21` (centres undefined): the results for the 50% inhibitory concentration (IC50) in assay [1] and in assay [2] were 0.002 µM and 0.005 µM, respectively.
The like results for `CCCCC(c1ccc(C(=O)NCCC(=O)O)cc1)n1nc(-c2cc(C(F)(F)F)ccc2OC)c2ccc(-c3ccc(OC)cc3Cl)cc21` (centres undefined) were, in that order, 0.004 µM and 0.018 µM.
Turning to `CC(c1ccc(C(=O)NCCC(=O)O)cc1)n1nc(-c2cc(C(F)(F)F)ccc2F)c2ccc(-c3ccc(OC(F)(F)F)cc3)cc21` (centres undefined), the IC50 in assay [1] was determined as 0.005 µM; in assay [2], 0.12 µM.
For `CC(c1ccc(C(=O)NCCC(=O)O)cc1)n1nc(-c2ccc(C#N)cc2)c2ccc(-c3ccc(OC(F)(F)F)cc3)cc21` (centres undefined), the 50% inhibitory concentration (IC50) worked out at 0.015 µM in assay [1] and 0.043 µM in assay [2].
For `CC(c1ccc(C(=O)NCCC(=O)O)cc1)n1nc(-c2ccc(Cl)cc2Cl)c2ccc(-c3ccc(OC(F)(F)F)cc3)cc21` (centres undefined), the half-maximal inhibitory concentration (IC50) turned out to be 0.008 µM in assay [1] and 0.041 µM in assay [2].
Consider `CC(c1ccc(C(=O)NCCC(=O)O)cc1)n1nc(-c2cc(Cl)cc(C(F)(F)F)c2)c2ccc(-c3ccc(OC(F)(F)F)cc3)cc21` (centres undefined), for which the IC50 in assay [1] was determined as 0.003 µM; in assay [2], 0.056 µM.
For `CCCCC(c1ccc(C(=O)NCCC(=O)O)cc1)n1nc(-c2cc(C(F)(F)F)ccc2OC)c2ccc(-c3cc(F)cc(Cl)c3)cc21` (centres undefined), in that order: 0.007 µM and 0.046 µM.
For `CCCC(c1ccc(C(=O)NCCC(=O)O)cc1)n1cc(-c2cc(C(F)(F)F)ccc2OC)c2ccc(-c3ccc(OC)cc3)cc21` (racemic), in that order: 0.008 µM and 0.13 µM.
With `COc1ccc(-c2nn(C(C)c3ccc(C(=O)NCCC(=O)O)cc3)c3cc(-c4ccc(OC(F)(F)F)cc4)ccc23)cn1` (centres undefined), the IC50 was 0.026 µM in assay [1] and 0.065 µM in assay [2].
